From ChEMBL document CHEMBL5030510, “Designed β-Hairpins Inhibit LDH5 Oligomerization and Enzymatic Activity” (J Med Chem, 2021) come the findings set out here.

The structures appear in SMILES notation. A value given as a limit tells only on which side of the number the result lay.

The assay addresses L-lactate dehydrogenase A chain (Homo sapiens, UniProt P00338). The experiment in a line: Inhibition of recombinant full length N-terminal His-tagged human LDHA expressed in Escherichia coli using pyruvate as substrate and NADH as cofactor incubated for 2 hrs by fluorescence assay. In short, it runs like this: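 Reassociation activity assay: 900 nM LDHA stock in phosphate pH 7.4/EDTA/0.05% BSA, acidified 2 min with glycine pH 2.5/BSA. Peptide added in 0.25 M phosphate pH 7.6 and incubated 2 h at RT. Aliquot diluted, then pyruvate (3 mM final) and NADH (0.3 mM final) added. IC50 from dose-response fit.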
The IC50 is the concentration at which inhibition is half-maximal. Take `CC[C@H](C)[C@H](NC(=O)CNC(=O)[C@H](CC(N)=O)NC(=O)[C@H](CCC(N)=O)NC(C)=O)C(=O)N[C@@H](CO)C(=O)N[C@@H](CC(=O)O)C(=O)N[C@@H](CC(C)C)C(=O)N[C@H](C(=O)N[C@@H](CCCCN)C(N)=O)C(C)C`: the IC50 is greater than 40 µM.

In the case of `CC(C)C[C@@H]1NC(=O)[C@H](CCCNC(=N)N)NC(=O)[C@H](CCCNC(=N)N)NC(=O)[C@@H](NC(=O)CN)CSSC[C@@H](C(=O)N[C@@H](CCCNC(=N)N)C(=O)NCC(=O)N[C@@H](CCCNC(=N)N)C(=O)O)NC(=O)[C@H](C(C)C)NC(=O)[C@H]([C@@H](C)O)NC(=O)[C@H](Cc2ccccc2)NC(=O)[C@@H]2CSSC[C@H](NC1=O)C(=O)N[C@@H](Cc1c[nH]c3ccccc13)C(=O)N[C@@H](Cc1ccccc1)C(=O)N[C@@H](CCCNC(=N)N)C(=O)N[C@@H](Cc1ccc(O)cc1)C(=O)N2`, the IC50 was 4.5 µM.

Turning to `CC(C)C[C@@H]1NC(=O)[C@H](CCCNC(=N)N)NC(=O)[C@H](CCCNC(=N)N)NC(=O)[C@@H](NC(=O)CN)CSSC[C@@H](C(=O)N[C@@H](CCCNC(=N)N)C(=O)NCC(=O)N[C@@H](CCCNC(=N)N)C(=O)O)NC(=O)[C@H](C(C)C)NC(=O)[C@H]([C@@H](C)O)NC(=O)[C@H](Cc2ccccc2)NC(=O)[C@@H]2CSSC[C@H](NC1=O)C(=O)N[C@@H]([C@@H](C)O)C(=O)NCC(=O)N[C@@H](CCC(N)=O)C(=O)N[C@@H](CCCNC(=N)N)C(=O)N2`, the IC50 was greater than 40 µM.

For the molecule `CC(C)C[C@@H]1NC(=O)[C@H](CCCNC(=N)N)NC(=O)[C@H](CCCNC(=N)N)NC(=O)[C@@H](NC(=O)CN)CSSC[C@@H](C(=O)N[C@@H](CCCNC(=N)N)C(=O)NCC(=O)N[C@@H](CCCNC(=N)N)C(=O)O)NC(=O)[C@H](C(C)C)NC(=O)[C@H](CCC(N)=O)NC(=O)[C@H](CCCNC(=N)N)NC(=O)[C@@H]2CSSC[C@H](NC1=O)C(=O)N[C@@H](Cc1ccc(O)cc1)C(=O)N[C@@H](CCCCN)C(=O)N[C@@H](CCC(N)=O)C(=O)NCC(=O)N2`, the half-maximal inhibitory concentration (IC50) turned out to be 41.4 µM.

In the case of `CC(C)C[C@@H]1NC(=O)[C@H](CCCNC(=N)N)NC(=O)[C@H](CCCNC(=N)N)NC(=O)[C@@H](NC(=O)CN)CSSC[C@@H](C(=O)N[C@@H](CCCNC(=N)N)C(=O)NCC(=O)N[C@@H](CCCNC(=N)N)C(=O)O)NC(=O)[C@H](C(C)C)NC(=O)[C@H]([C@@H](C)O)NC(=O)[C@H](Cc2ccccc2)NC(=O)[C@@H]2CSSC[C@H](NC1=O)C(=O)N[C@@H](CC(=O)O)C(=O)N[C@@H](CCCNC(=N)N)C(=O)N[C@@H](Cc1ccccc1)C(=O)N[C@@H](Cc1c[nH]c3ccccc13)C(=O)N2`, the IC50 stood at 10.4 µM.

As to `CC[C@H](C)[C@@H]1NC(=O)[C@H](Cc2ccc(O)cc2)NC(=O)[C@H](CC(N)=O)NC(=O)[C@@H]2CSSC[C@H](NC(=O)[C@H](CC(C)C)NC(=O)[C@H](CCCNC(=N)N)NC(=O)[C@H](CCCNC(=N)N)NC(=O)[C@@H](NC(=O)CN)CSSC[C@@H](C(=O)N[C@@H](CCCNC(=N)N)C(=O)NCC(=O)N[C@@H](CCCNC(=N)N)C(=O)O)NC1=O)C(=O)N[C@@H](Cc1ccc(O)cc1)C(=O)N[C@@H](CCCCN)C(=O)N[C@@H](CCC(N)=O)C(=O)N[C@@H](CC(C)C)C(=O)N2`, the concentration for half-maximal inhibition (IC50) was greater than 40 µM.

With `CC(C)C[C@@H]1NC(=O)[C@H](CCCNC(=N)N)NC(=O)[C@H](CCCNC(=N)N)NC(=O)[C@@H](NC(=O)CN)CSSC[C@@H](C(=O)N[C@@H](CCCNC(=N)N)C(=O)NCC(=O)N[C@@H](CCCNC(=N)N)C(=O)O)NC(=O)[C@H](C(C)C)NC(=O)[C@H](CC(C)C)NC(=O)[C@H](CC(=O)O)NC(=O)[C@@H]2CSSC[C@H](NC1=O)C(=O)N[C@@H](Cc1ccc(O)cc1)C(=O)N[C@@H](CCCCN)C(=O)N[C@@H](CCC(N)=O)C(=O)N[C@@H](CCCNC(=N)N)C(=O)N2`, the half-maximal inhibitory concentration (IC50) worked out at 27.3 µM.
